The subject of test [1] is QGY-7703. Put plainly: Induction of autophagy in human QGY-7703 cells assessed as increase in Beclin 1 expression measured after 12 hrs by Western blot analysis. As to conditions: dose 0.5-2 µM. The format is functional, cell-based. The method in brief:
(§1)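 HepG2, QGY-7703 and SMMC-7721 treated with graded concentrations for 12 h. Lysed in RIPA with inhibitors; 40-80 µg protein separated by SDS-PAGE, blotted to nitrocellulose, blocked 1 h in 5% milk, primary antibodies overnight (LC3, Beclin1, Bip, CHOP, TRB3), HRP secondaries, chemiluminescence.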
On the technique in general: Immunoblotting shows a protein as a band on a membrane.

Test [2] relates to HepG2. Put plainly: Antitumor activity against human HepG2 cells xenografted in BALB/c mouse assessed as induction of autophagy by measuring increase in Beclin1 level in tumor tissue at 10 to 20 mg/kg/day, ip administered for 15 days by western blot analysis. The format is functional, organism-based. As to conditions: dose 10-20 mg/kg/day, time 15.0 day. The essentials: (§2)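 HepG2 cells (5×10^6) injected subcutaneously into flanks of 4-week-old male Balb/c nude mice. At about 100 mm³, 15 mice were randomized to vehicle, 10 or 20 mg/kg i.p. once daily for 15 days. Tumors were then excised for immunostaining of paraffin sections (5 μm) or for western blot.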

The subject of test [3] is HepG2. Kind of test: Induction of autophagy in human HepG2 cells assessed as increase in GFP-LC3 puncta formation at 2 uM after 6 hrs by fluorescence microscopic method. The format is functional, cell-based. The essentials:
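HepG2, or HepG2 and shNur77 HepG2, transfected with GFP-LC3, then given vehicle or 2.0 µM for 6 h; GFP-LC3 puncta visualised by fluorescence microscopy alongside phase-contrast images.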

Test [4] concerns HepG2. Put plainly: Induction of apoptosis in human HepG2 cells assessed as early apoptotic cells at 2 uM incubated for 12 hrs by Annexin V-FITC/PI staining based flow cytometry (reference value: 3.99 to 5.35%). The format is functional. Background: Flow cytometry measures light scatter and fluorescence of single cells or particles in a stream.
The subject of test [5] is HepG2. Kind of test: Induction of apoptosis in human HepG2 cells transfected with shRNA assessed as live cells at 2 uM incubated for 12 hrs by Annexin V-FITC/PI staining based flow cytometry (reference value: 92.6%). The format is functional.
The subject of test [6] is HepG2. Kind of test: Induction of endoplasmic reticulum stress in human HepG2 cells assessed as increase in bip expression at 2 uM measured after 1 to 4 hrs by Western blot analysis. The format is functional, cell-based. The settings on record: time 1-4 hrs. The essentials: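 HepG2 exposed to 2.0 µM over a time course; Nur77, Bip, p-EIF2a, TRB3 and LC3 levels followed by Western blot of RIPA lysates.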

For test [7], the system named is HepG2. Kind of test: Induction of apoptosis in human HepG2 cells assessed as cleaved caspase-9 expression at 2 uM pretreated with ER stress inhibitor, 4-PBA for 2 hrs followed by incubation with compound for 12 hrs by Western blot analysis. The format is functional, cell-based. The essentials: (§3)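 HepG2 cells grown to confluence were pretreated 2 h with 2 mM 3-MA (autophagy inhibitor) or 2 mM 4-PBA (ER stress inhibitor), then exposed to compound for 12 h. Proteins (40–80 µg, RIPA lysate) were resolved by SDS-PAGE and blotted for PARP, cleaved caspase-3/-9, Bcl-2 and Bax, with chemiluminescent detection.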

Test [8] deals with HepG2. Put plainly: Induction of apoptosis in human HepG2 cells assessed as necrotic cells at 1 uM incubated for 12 hrs by Annexin V-FITC/PI staining based flow cytometry (reference value: 0.068%). The format is functional.
Test [9] deals with T1, Nuclear receptor subfamily 4immunitygroup A member 1 (Homo sapiens, UniProt P22736). Put plainly: Binding affinity to Nur77 ligand binding domain (unknown origin) assessed as dissociation constant by fluorescence titration based analysis. The method in brief:
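Intrinsic tryptophan fluorescence quench: 1 μM Nur77-LBD titrated with 0–4 μM ligand in about 0.2 μM steps (20 points). After 30 min at room temperature, read at 25 °C, excitation 280 nm, emission 340 nm. KD fitted to a two-state 1:1 complex model.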

The test system of test [10] is HepG2. Put plainly: Antiproliferative activity against human HepG2 cells assessed as reduction in cell viability incubated for 48 hrs by MTT assay. The format is functional, cell-based. The settings on record: HepG2, 48 h. The method in brief: (§4)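 MTT assay after 48 h exposure at six concentrations, range chosen by cytotoxicity. Inhibition = (ODcontrol − ODtest)/ODcontrol × 100%; IC50 is the concentration halving OD versus untreated cells. Means ± SD of three independent determinations. HepG2 and SMMC-7721 grown in DMEM, QGY-7703 and LO2 in RPMI 1640, with 10% FBS at 37 °C.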

Test [11] relates to HepG2. Kind of test: Antitumor activity against human HepG2 cells xenografted in BALB/c mouse assessed as induction of ER stress by measuring increase in CHOP level in tumor tissue at 10 to 20 mg/kg/day, ip administered for 15 days by western blot analysis. The settings on record: dose 10-20 mg/kg/day, time 15.0 day. The format is functional, organism-based. The method in brief: as §2
On the technique in general: Xenograft models place foreign cells or tissue in a host animal.

For test [12], the system named is QGY-7703. Put plainly: Induction of autophagy in human QGY-7703 cells assessed as increase in LC3-II expression measured after 12 hrs by Western blot analysis. The format is functional, cell-based. The settings on record: dose 0.5-2 µM. The method in brief: as §1
Test [13] deals with HepG2. Put plainly: Antitumor activity against human HepG2 cells xenografted in BALB/c mouse assessed as induction of ER stress by measuring increase in bip level in tumor tissue at 10 to 20 mg/kg/day, ip administered for 15 days by western blot analysis. The settings on record: dose 10-20 mg/kg/day, time 15.0 day. The format is functional, organism-based. The method in brief: as §2

Test [14] concerns HepG2. Put plainly: Induction of apoptosis in human HepG2 cells assessed as increase in cleaved PARP level at 0.5 to 2 uM incubated for 12 hrs by Western blot analysis. The format is functional, cell-based. As to conditions: dose 0.5-2 µM. The method in brief:
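HepG2 cells exposed 12 h to graded concentrations. RIPA lysates with protease/phosphatase inhibitors, 40–80 µg protein by SDS-PAGE onto nitrocellulose, probed for PARP cleavage, chemiluminescent detection.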

Test [15] concerns QGY-7703. Put plainly: Induction of endoplasmic reticulum stress in human QGY-7703 cells assessed as increase in TRB3 protein expression incubated for 12 hrs by Western blot analysis. The format is functional, cell-based. As to conditions: dose 0.5-2 µM. The method in brief:
as §1

Test [16] relates to SMMC-7721. Kind of test: Antiproliferative activity against human SMMC-7721 cells assessed as reduction in cell viability incubated for 48 hrs by MTT assay. The format is functional, cell-based. As to conditions: SMMC-7721, 48 h. The essentials: as §4
The test system of test [17] is SMMC-7721. Put plainly: Induction of endoplasmic reticulum stress in human SMMC-7721 cells assessed as increase in bip protein expression incubated for 12 hrs by Western blot analysis. The format is functional, cell-based. As to conditions: dose 0.5-2 µM. The method in brief: as §1
The test system of test [18] is SMMC-7721. Kind of test: Upregulation of Nur77 expression in human SMMC-7721 cells incubated for 6 hrs by Western blot analysis. The settings on record: dose 0.5-2 µM. The format is functional, cell-based. The method in brief:
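HepG2, QGY-7703 and SMMC-7721 cells treated with the indicated concentrations for 6 h. HepG2 also given 2.0 µM over a time course. Lysis in RIPA with protease and phosphatase inhibitors; 40-80 µg protein by SDS-PAGE, nitrocellulose transfer. Membranes blocked with 5% milk, primary antibody overnight, HRP secondary, chemiluminescence. GAPDH as loading control.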

The target in test [19] is T1, Nuclear receptor subfamily 4immunitygroup A member 1. Put plainly: Modulation of Nur77 in human HepG2 cells assessed as induction of nuclear […] pretreated with nuclear export inhibitor, LMB followed by incubation with compound for 12 hrs by fluorescence microscopic analysis. The format is cell-based.
The subject of test [20] is HepG2. Put plainly: Induction of apoptosis in human HepG2 cells assessed as cleaved caspase-3 expression at 2 uM pretreated with autophagy inhibitor, 3-methyladenine for 2 hrs followed by incubation with compound for 12 hrs by Western blot analysis. The format is functional, cell-based. The method in brief:
as §3

A further test relates to L02. Kind of test: Cytotoxicity against human L02 cells assessed as reduction in cell viability incubated for 48 hrs by MTT assay. The format is cell-based. The settings on record: L02, 48 h. The essentials: as §4

SMILES strings stand for the structures. The source made the active and inactive calls. The calls are words filed in the database; no cut-off is given here.

T1 sequence (P22736 whole entry, the tested form may be a part): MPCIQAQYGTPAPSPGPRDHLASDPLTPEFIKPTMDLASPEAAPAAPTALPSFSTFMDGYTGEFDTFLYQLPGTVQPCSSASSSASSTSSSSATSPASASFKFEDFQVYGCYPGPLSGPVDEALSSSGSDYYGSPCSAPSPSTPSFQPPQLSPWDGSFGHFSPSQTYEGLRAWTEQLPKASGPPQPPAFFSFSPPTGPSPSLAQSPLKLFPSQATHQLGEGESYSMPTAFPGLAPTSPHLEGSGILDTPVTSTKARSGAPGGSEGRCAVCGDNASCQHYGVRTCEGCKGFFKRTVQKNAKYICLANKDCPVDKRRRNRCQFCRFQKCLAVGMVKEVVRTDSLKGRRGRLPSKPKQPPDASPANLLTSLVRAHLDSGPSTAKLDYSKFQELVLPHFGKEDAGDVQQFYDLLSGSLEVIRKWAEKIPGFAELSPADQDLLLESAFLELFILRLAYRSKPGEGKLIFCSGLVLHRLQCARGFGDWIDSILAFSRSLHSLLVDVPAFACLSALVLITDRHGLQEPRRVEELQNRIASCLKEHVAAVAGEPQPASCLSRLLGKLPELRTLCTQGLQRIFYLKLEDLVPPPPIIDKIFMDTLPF

On to `COc1cccc2c(Nc3ccc4[nH]c(C(=O)N/N=C/c5ccc(SC)cc5)cc4c3)cc(C)nc12`, for which the Activity result in the test with QGY-7703 [1] was “Dose-dependent effect”; in the test with HepG2 [4] it was 13%; in the test with HepG2 [5], 59.8%; in the test on HepG2 [8] it was 0.41%; in the test on QGY-7703 [12], “Dose-dependent effect”; in the test on HepG2 [14], “Dose-dependent effect”. Further, the Activity result in the test on QGY-7703 [15], in the test on SMMC-7721 [17] and in the test with SMMC-7721 [18] was “Dose-dependent effect” throughout. Further, the outcome in the test with HepG2 [2], in the test on HepG2 [3], in the test on HepG2 [6], with HepG2 [11] and in the test with HepG2 [13] was Active. In addition, the result (in the test with HepG2 [7]; in test [19]; in the test with HepG2 [20]) was inactive. The dissociation constant (Kd) (as a rule, the equilibrium constant for the complex coming apart) in [9] is 1340 nM. The results for the IC50 in the test with HepG2 [10], in the test with SMMC-7721 [16] and with L02 were 600 nM, 1400 nM and > 20000 nM, respectively.

(Values after ChEMBL document CHEMBL4765399, “Design, synthesis, and biological evaluation of 5-((8-methoxy-2-methylquinolin-4-yl)amino)-1H-indole-2-carbohydrazide derivatives as novel Nur77 modulators” (Eur J Med Chem, 2020).)
